# Sampled rows, rich in hits. Any-hit rate of the full collection: about 1.8%.
# UBC9 SUMO inh – blocks human SUMOylation mediated by UBC9 | actives 0.36% (n = 290,000) | P63279 | HTRF SUMOylation assay, SAE1/SAE2 + UBC9, in vitro | inhibition, % at 35 µM | AID 2006; in the data active = inhibition above about 50%, passing the limit was not always enough
# Target sequence (P63279 whole entry, looked up): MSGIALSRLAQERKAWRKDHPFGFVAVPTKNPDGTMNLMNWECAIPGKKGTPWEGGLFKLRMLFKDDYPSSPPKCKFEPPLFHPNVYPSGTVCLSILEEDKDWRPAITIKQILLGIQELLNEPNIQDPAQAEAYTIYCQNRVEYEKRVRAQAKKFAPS
# TPT1 inh – blocks Candida albicans tRNA 2'-phosphotransferase. recombinant caTPT1, FP RNA substrate dephosphorylation. inhibition, % at 5 µM. actives 0.81% (n = 300,000). AID 1962;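 active = inhibition above the mean of all tested compounds plus 3 SD, set per screening campaign, cut at about 24% in these data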;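 note: plate controls were DMSO alone for no effect and ferristatin control at 100 nM for full effect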
# Rpn11 block – inhibitors of human proteasome Rpn11 | actives 0.59% (n = 360,000) | O00487 | AID 588493 | calls only at 20 µM | human 26S proteasome, Ub4-pepOG fluorescence polarization; 20S core pre-blocked with epoxomicin;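 active = inhibition at 20 µM, scaled to each plate's controls, above about 33%, limit read from the data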
# SENP1 FRET inh – inhibitors of human SENP1 SUMO protease catalytic domain. Q9P0U3. recombinant SENP1 catalytic domain, CyPet-SUMO1-YPet FRET cleavage. inhibition, % at 10 µM. actives 0.21% (n = 360,000);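 active = inhibition at least 30% at 10 µM, raw YFP signal under a set limit, fluorescence ratio 0.5 to 1.5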;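 note: 0% = enzyme with DMSO and 100% = no enzyme wells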
#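 Compound: 10 µM single point, 0.5% DMSO; Test system: hSENP1 catalytic domain, recombinant; Timing: 50 min reaction at room temperature; Technique: FRET, CFP and YFP emission; Control set: no-enzyme wells low, DMSO-plus-enzyme wells high control.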
# CSN deneddyl inh – inhibitors of human CSN-mediated cullin deneddylation | inhibition, % at 12.5 µM | AID 651999 | Purified CSN, SCF-Nedd8-OG deneddylation, fluorescence polarization | actives 0.38% (n = 360,000) | Q92905;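 active = pattern-corrected inhibition above about 35%, with an unprinted fluorescence ratio check between 0.5 and 1.5, limit read from the data, passing the limit was not always enough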;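 note: 0% = enzyme with substrate and 100% = substrate without enzyme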
#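 Material: human Csn5 produced in HEK293T cells; Input: enzyme 0.24 nM; Reagent: SCFSkp2-Nedd8OG substrate at 10 nM final; Dosing: 12.5 µM compound; Incubation: 90 min reaction at room temperature; Detection: fluorescence polarization of the substrate; Evaluation: % inhibition of substrate cleavage by Csn5; Control set: substrate-only high control, full reaction low control.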
# HNF4A DNA FP – change in binding of human HNF4 alpha to DNA; HNF4a-FITC DNA binding, fluorescence polarization, 1 h; activity change, % at 10 µM; actives 0.3% (n = 360,000); in the data active = activity change above about 30%, passing the limit was not always enough
# Target sequence (P41235 whole entry, looked up): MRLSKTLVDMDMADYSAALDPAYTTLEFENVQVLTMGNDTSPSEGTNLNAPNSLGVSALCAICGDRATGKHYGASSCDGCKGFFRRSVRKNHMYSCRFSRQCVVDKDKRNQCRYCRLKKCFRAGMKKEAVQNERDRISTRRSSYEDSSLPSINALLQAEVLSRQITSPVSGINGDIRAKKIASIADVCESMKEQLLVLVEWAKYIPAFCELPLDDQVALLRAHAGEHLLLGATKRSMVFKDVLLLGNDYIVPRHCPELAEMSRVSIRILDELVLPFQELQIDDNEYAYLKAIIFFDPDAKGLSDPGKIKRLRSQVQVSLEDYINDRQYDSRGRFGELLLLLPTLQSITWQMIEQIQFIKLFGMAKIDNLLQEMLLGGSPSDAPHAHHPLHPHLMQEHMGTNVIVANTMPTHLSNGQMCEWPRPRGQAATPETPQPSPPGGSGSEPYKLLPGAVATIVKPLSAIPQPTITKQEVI
# caTPT1 confirm – TPT1 (C. albicans) inhibition, confirmation. shares compounds with TPT1 inh. recombinant caTPT1, fluorescence polarization, RNase T1 coupled. inhibition, % at 5 µM. actives 74% (n = 2,400). AID 2149;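 active = inhibition above the primary screen limit, the mean inhibition of all tested compounds plus 3 SD, cut at about 25% in these data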
# RNase T1 counter – counter-screen for TPT1 inhibitors: inhibitors of Aspergillus oryzae RNase T1; actives 83% (n = 2,400); RNase T1 cleavage, fluorescence polarization, 1536-well; AID 2153; shares compounds with TPT1 inh; inhibition, % at 5 µM;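 active = inhibition above the solvent-only control well mean plus 3 SD, limit set per screening run, cut at about 23% in these data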;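 note: plate controls were DMSO wells with enzyme for no effect and wells without RNase T1 for full effect; inhibitors block cleavage so intact labeled substrate keeps polarization high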
# An asterisk follows results filed as active; i = inactive; ? = inconclusive; . = not tested or not shown; + = active, no number.
SMILES,UBC9 SUMO inh,TPT1 inh,Rpn11 block,SENP1 FRET inh,CSN deneddyl inh,HNF4A DNA FP,caTPT1 confirm,RNase T1 counter
Cc1cccc(NC(=O)c2sc3nc4c(c(-c5cccs5)c3c2N)CN(C)CC4)c1,23.5,37.6*,i,-16.0,-7.5,18.2,28.4*,35.2*
CC[n+]1ccc(/C=C/c2c[nH]c3ccccc23)cc1,11.0,63.6*,.,-29.1,65.8,83.4,60.1*,67.0*
COc1cc(/C=C(\C#N)c2[nH]nc(N)c2C#N)cc(OC)c1O,1.0,24.9*,i,-24.4,7.5,11.5,32.5*,37.1*
Cc1ccc(S(=O)(=O)N2CCN(C(=O)c3cccc(F)c3)CC2)cc1,11.7,-2.5,i,0.3,1.7,-2.1,.,.
O=C(O)c1ccc(/C=C2\SC(=S)N(Nc3ccccc3)C2=O)cc1,0.6,5.5,i,3.2,0.4,2.8,.,.
CCOC(=O)c1c(/N=C/N(C)C)sc(/C=N/Nc2ccccc2)c1-c1ccc(Cl)cc1,3.1,40.2*,+,-25.0,4.9,26.4,29.2*,43.3*
COc1cc(/C=C2\SC(=O)N(CC(=O)Nc3ccccc3F)C2=O)cc(Cl)c1O,.,67.3*,i,-25.2,11.0,2.7,81.2*,67.7*
C=CCn1c(NC(=O)c2ccccc2)nc2ccccc21,39.0,0.1,i,-1.3,1.5,-0.5,.,.
COC(=O)c1ccc(-n2cc(-c3ccc(OC)cc3)[nH]c2=S)cc1,8.4,38.3*,i,-10.0,4.6,29.9,31.1*,40.0*
CCCCCCc1cc2cc(-c3nnc(-c4ccccc4O)o3)c(=O)oc2cc1O,29.2,121.3*,.,-22.4,-73.1,-98.1,113.7*,112.8*
CC(=O)Nc1nc2ccc(C(=O)NC3CCCCC3)cc2s1,11.7,-4.7,i,-0.4,1.8,-2.1,.,.
O=C1S/C(=C\c2ccc(N3CCOCC3)o2)C(=O)N1Cc1c(F)cccc1Cl,21.3,147.5*,.,-21.1,-28.7,138.1,189.6*,173.7*
COC(=O)CC1=C(C(=O)OC)C(c2ccc3c(c2Cl)OCO3)C(C#N)=C(N)O1 (stereo not given),1.9,-1.1,i,-9.3,-0.7,-2.2,.,.
CCN1C(=O)[C@@H]2Cc3c([nH]c4ccccc34)C(c3cc(OC)c(OC)c(OC)c3)N2C1=S (stereo not given in full),-12.0,58.0*,.,-25.2,2.6,26.0,64.4*,73.2*
O=C(OCC(=O)N1CCOCC1)c1ccc2ccccc2c1O,.,.,i,-0.5,-1.4,2.8,.,.
Cc1ccc(-c2nn(-c3ccccc3)cc2/C=C2\SC(=S)N(CC(=O)O)C2=O)cc1,7.8,1.4,i,-27.4,2.5,-9.5,.,.
O=C(O)c1ccc(OS(=O)(=O)c2ccc(Cl)s2)cc1,.,.,i,0.1,-10.3,-5.2,.,.
CCN1C(=O)/C(=C/C2=Cc3ccccc3OC2C)SC1=S (stereo not given),-1.7,42.6*,.,-37.5,25.9,90.7*,92.9*,98.3*
Cc1cccc(NC(=O)CSCC(=O)Nc2ccc(S(=O)(=O)N3CCCC3)cc2)c1,.,0.0,i,0.9,-0.2,2.8,.,.
Cc1c(NC(=O)Cc2noc3ccccc23)cccc1[N+](=O)[O-],15.4,74.4*,i,0.1,-1.4,2.5,10.5,10.8
O=[N+]([O-])c1ccc(Cl)c(CN2CCCCCC2)c1,3.3,0.6,i,1.0,1.8,1.1,.,.
Cc1nc2ccccc2nc1OCC(=O)Nc1ccccc1,-3.3,95.8*,i,0.1,0.2,-0.1,4.2,4.9
NC(=O)c1cc2ccccc2o/c1=N/NC(=O)c1cccs1,7.6,2.1,i,0.3,-3.9,-5.8,.,.
N#CC(C#N)=C/C(C#N)=C(/N)N1CCN(c2ccc(Cl)cc2)CC1,-17.1,55.8*,i,-57.7,4.1,0.9,14.7,20.6
CC1(C)CCN2CCC(C)(C)c3c(O)ccc1c32,14.4,47.9*,i,-26.2,-74.9,-19.0,36.5*,49.8*
SMILES,UBC9 SUMO inh,TPT1 inh,Rpn11 block,SENP1 FRET inh,CSN deneddyl inh,HNF4A DNA FP,caTPT1 confirm,RNase T1 counter
O=C(O)Cc1sc(NCCc2ccccc2)nc1-c1ccc(F)cc1,19.8,26.9*,i,-2.3,31.9,5.6,1.7,7.6
CCS(=O)(=O)c1ccc(-c2csc(-c3ccccc3)n2)c(Cl)c1Cl,-11.5,-2.8,i,2.2,-1.4,2.4,.,.
O=C(C1=C(O)C(=O)N(c2ncccn2)C1c1ccc(Cl)cc1)c1ccco1 (stereo not given),5.6,1.7,i,27.9,25.5,13.6,.,.
COc1ccccc1NC(=O)c1c(NC(=O)c2ccco2)sc2c1CCC2,30.1,3.9,i,-31.9,4.9,-5.5,.,.
CN(C)/C=N/c1nc2nccc(-c3ccccn3)n2n1,?,-3.9,i,-11.6,-10.8,0.6,.,.
COc1ccc(-n2c(O)c(/C=N/NS(=O)(=O)c3ccc(C)c([N+](=O)[O-])c3)c3ccccc3c2=O)cc1OC,27.1,100.0*,.,31.8,148.1,171.8,113.8*,112.5*
COc1cc(/C=C(\C#N)c2ccccn2)cc(OC)c1O,-4.5,55.7*,.,44.2,12.4,4.1,72.2*,75.8*
CCN(CC)CCNc1nc(-c2cccs2)c(CC(=O)O)s1,16.2,28.6*,i,-0.8,-0.1,2.5,5.5,7.3
CC[C@@H](C)[C@H](NC(=O)CNC(=O)Cc1c(C)c2c(cc(C)c3c(C)coc32)oc1=O)C(=O)O,45.1,50.6*,i,0.8,0.0,1.7,5.5,7.0
CC[C@@]12C(=O)N(c3cccc(F)c3)C(=O)N1[C@H](c1ccc(Cl)cc1)[C@@H]1C(=O)N(C3CCCCC3)C(=O)[C@@H]12,.,-3.3,i,-1.2,0.3,2.0,.,.
COC(=O)c1ccc(NC(=O)C(=O)N2CCCC2)cc1,0.7,0.0,i,-0.8,2.3,0.0,.,.
COc1ccc(NC(=O)Nc2cccc3c2O[C@H](CN(C)C(=O)NC(C)C)[C@@H](C)CN([C@H](C)CO)C3=O)cc1,.,.,i,0.4,5.0,-0.5,.,.
CN(C)c1ccc(/C=C2/SC(=O)N(CCN=C3NS(=O)(=O)c4ccccc43)C2=O)cc1,22.2,32.9*,i,-25.9,4.4,10.9,27.8*,38.0*
O=C(O)c1ccccc1CSc1nnnn1-c1ccccc1,9.3,-1.2,i,0.7,-2.2,-1.4,.,.
Cc1ccc(O)c(C(=O)c2cc(C#N)c3nc4ccccc4n3c2)c1,19.1,39.5*,.,1.8,6.1,81.3,59.4*,72.2*
CCOc1ccc(Cn2c(O)cc(=O)[nH]c2=O)cc1,29.2,39.3*,i,-7.3,13.6,0.6,19.3,24.3*
